Laboratory results from ChEMBL document CHEMBL3098111, “Discovery of 2,5-diarylnicotinamides as selective orexin-2 receptor antagonists (2-SORAs)” (Bioorg Med Chem Lett, 2013).

Columns and labels:
Homo sapiens = species: Homo sapiens; experiment: Selectivity ratio of Ki for human orexin-1 receptor to Ki for human orexin-2 receptor
Summary of the method: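 Radioligand binding: a high-affinity radioligand was bound to membranes from human cells overexpressing OX1R or OX2R, and inhibition of that binding was measured and expressed as Ki. The ratio is the OX1R Ki divided by the OX2R Ki.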

[1] = target: T1, Orexin/Hypocretin receptor type 1 (Homo sapiens, UniProt O43613); experiment: Displacement of [3H]SB-674042 from human orexin-1 receptor after 60 mins by scintillation counting analysis
T1 sequence (O43613 whole entry): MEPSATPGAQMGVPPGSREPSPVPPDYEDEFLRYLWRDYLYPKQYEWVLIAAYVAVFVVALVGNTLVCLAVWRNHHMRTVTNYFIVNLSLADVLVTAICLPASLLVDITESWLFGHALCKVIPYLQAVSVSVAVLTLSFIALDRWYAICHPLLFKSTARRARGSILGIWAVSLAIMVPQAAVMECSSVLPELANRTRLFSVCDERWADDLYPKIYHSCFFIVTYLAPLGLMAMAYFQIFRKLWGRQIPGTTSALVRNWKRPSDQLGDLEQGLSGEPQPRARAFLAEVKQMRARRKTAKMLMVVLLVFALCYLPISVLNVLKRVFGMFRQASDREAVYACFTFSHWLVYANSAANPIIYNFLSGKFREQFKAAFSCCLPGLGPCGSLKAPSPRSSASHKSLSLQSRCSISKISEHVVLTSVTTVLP
Summary of the method: (§1)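 Radioligand binding on membranes from human cells overexpressing the orexin receptor. Inhibition of high-affinity radioligand binding measured and expressed as Ki.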

Orexin receptor type 2 [2] = target: T2, Orexin receptor type 2 (Homo sapiens, UniProt O43614); experiment: Displacement of [3H]SB-674042 from human orexin-2 receptor after 60 mins by scintillation counting analysis; summary of the method: as §1
T2 sequence (O43614 whole entry): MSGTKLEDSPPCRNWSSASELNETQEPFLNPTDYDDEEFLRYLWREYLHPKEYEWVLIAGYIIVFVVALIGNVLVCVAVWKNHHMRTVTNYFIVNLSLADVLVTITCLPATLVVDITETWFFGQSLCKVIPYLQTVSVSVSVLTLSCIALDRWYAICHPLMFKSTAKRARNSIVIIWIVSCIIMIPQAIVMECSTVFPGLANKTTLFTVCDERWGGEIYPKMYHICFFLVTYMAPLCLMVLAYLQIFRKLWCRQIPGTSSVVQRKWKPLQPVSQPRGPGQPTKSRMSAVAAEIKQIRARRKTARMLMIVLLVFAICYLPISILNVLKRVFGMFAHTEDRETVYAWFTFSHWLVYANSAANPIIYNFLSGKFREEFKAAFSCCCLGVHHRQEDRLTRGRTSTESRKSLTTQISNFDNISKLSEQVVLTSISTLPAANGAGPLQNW

[3] = Oral bioavailability in rat; assay type: ADME, organism-based; conditions: in vivo
[4] = Clearance in rat; assay type: ADME, organism-based; conditions: in vivo
[5] = Half life in rat; assay type: ADME, organism-based; conditions: in vivo
[6] = Ratio of drug level in brain to plasma in rat at 3 mg/kg, po after 1 hr; assay type: ADME, organism-based; set-up: dose 3 mg/kg, route oral; conditions: read-out: BPR
[7] = Bioavailability in rat at 10 mg/kg; assay type: ADME, organism-based; conditions: in vivo
[8] = Clearance in rat at 10 mg/kg; assay type: ADME, organism-based; set-up: dose 10 mg/kg; conditions: in vivo
[9] = target: L-type calcium channel, phenylalkylamine binding site (Rattus norvegicus, UniProt P22002+P27732+Q02485); experiment: Inhibition of rat L-type calcium channel phenylalkylamine binding site at 10 uM relative to control
[10] = target: L-type calcium channel, dihydropyridine binding site (Rattus norvegicus, UniProt P22002+P27732+Q02485); experiment: Inhibition of rat L-type calcium channel dihydropyridine binding site at 10 uM relative to control
[11] = target: L-type calcium channel, benzothiazepine binding site (Rattus norvegicus, UniProt P22002+P27732+Q02485); experiment: Inhibition of rat L-type calcium channel benzothiazepine binding site at 10 uM relative to control
MAO-B = MAO-B (Homo sapiens, UniProt P27338); experiment: Inhibition of human MAO-B at 10 uM relative to control
MAO-A = MAO-A (Homo sapiens, UniProt P21397); experiment: Inhibition of human MAO-A at 10 uM relative to control
hERG (KCNH2) [12] = target: T3, hERG (KCNH2) (Homo sapiens, UniProt Q12809); experiment: Inhibition of human ERG at 10 uM relative to control
[13] = Cmax in rat EEG model at 15 mg/kg, po; assay type: ADME, organism-based; set-up: dose 15 mg/kg, route oral; conditions: in vivo
[14] = AUC in rat EEG model at 15 mg/kg, po; assay type: ADME, organism-based; set-up: dose 15 mg/kg, route oral; conditions: in vivo
Nucleic Acid = experiment: Ratio of drug level in CSF to plasma in rat at 3 mg/kg, po after 1 hr; assay type: ADME, organism-based; set-up: dose 3 mg/kg, route oral
MDR1 (P-gp, ABCB1) = MDR1 (P-gp, ABCB1) (Homo sapiens, UniProt P08183); experiment: Activity at human MDR1 expressed in pig LLC-PK cells assessed as efflux ratio of permeability from basolateral to apical side over apical to basolateral side; assay type: ADME, cell-based; conditions: LLC-PK1
[15] = Fraction unbound in rat plasma by equilibrium dialysis method; assay type: ADME, cell-free
[16] = Lipophilicity, log P of the compound; assay type: physicochemical; conditions: octanol/water
[17] = Fraction unbound in human plasma by equilibrium dialysis method; assay type: ADME, cell-free
[18] = target: T1, Orexin/Hypocretin receptor type 1; experiment: Antagonist activity at human orexin-1 receptor assessed as inhibition of orexin-A-induced intracellular calcium mobilization after 30 mins by cell-based FLIPR assay; assay type: functional
Summary of the method: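 Cell-based FLIPR functional assay in orexin receptor-expressing cells, with Ca2+ flux as the read-out of orexin-driven receptor activation.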

Orexin receptor type 2 [19] = target: T2, Orexin receptor type 2; experiment: Antagonist activity at human orexin-2 receptor assessed as inhibition of orexin-A-induced intracellular calcium mobilization after 30 mins by cell-based FLIPR assay; assay type: functional
[20] = target: 5-hydroxytryptamine receptor 2B (Homo sapiens, UniProt P41595); experiment: Inhibition of human 5-HT2B receptor
[21] = target: Voltage-gated inwardly rectifying potassium channel KCNH2 (Homo sapiens, UniProt Q12809); experiment: Inhibition of human ERG
[22] = target: 5-hydroxytryptamine receptor 1A (Homo sapiens, UniProt P08908); experiment: Inhibition of human 5-HT1A receptor
[23] = target: 5-hydroxytryptamine receptor 1B (Rattus norvegicus, UniProt P28564); experiment: Inhibition of rat 5-HT1B receptor
[24] = Inhibition of rabbit monoamine transporter; set-up: species or system Oryctolagus cuniculus
Mu-type opioid receptor = Mu-type opioid receptor (Homo sapiens, UniProt P35372); experiment: Inhibition of human mu opioid receptor
D(3) dopamine receptor = D(3) dopamine receptor (Homo sapiens, UniProt P35462); experiment: Inhibition of human dopamine D3 receptor
[25] = Inhibition of guinea pig adenosine transporter; set-up: species or system Cavia porcellus
hERG (KCNH2) [26] = target: T3, hERG (KCNH2); experiment: Inhibition of human ERG at 10 nM relative to control
hERG (KCNH2) [27] = target: T3, hERG (KCNH2); experiment: Inhibition of human ERG at 0.1 uM relative to control
hERG (KCNH2) [28] = target: T3, hERG (KCNH2); experiment: Inhibition of human ERG at 1 uM relative to control

T3 sequence (Q12809 whole entry): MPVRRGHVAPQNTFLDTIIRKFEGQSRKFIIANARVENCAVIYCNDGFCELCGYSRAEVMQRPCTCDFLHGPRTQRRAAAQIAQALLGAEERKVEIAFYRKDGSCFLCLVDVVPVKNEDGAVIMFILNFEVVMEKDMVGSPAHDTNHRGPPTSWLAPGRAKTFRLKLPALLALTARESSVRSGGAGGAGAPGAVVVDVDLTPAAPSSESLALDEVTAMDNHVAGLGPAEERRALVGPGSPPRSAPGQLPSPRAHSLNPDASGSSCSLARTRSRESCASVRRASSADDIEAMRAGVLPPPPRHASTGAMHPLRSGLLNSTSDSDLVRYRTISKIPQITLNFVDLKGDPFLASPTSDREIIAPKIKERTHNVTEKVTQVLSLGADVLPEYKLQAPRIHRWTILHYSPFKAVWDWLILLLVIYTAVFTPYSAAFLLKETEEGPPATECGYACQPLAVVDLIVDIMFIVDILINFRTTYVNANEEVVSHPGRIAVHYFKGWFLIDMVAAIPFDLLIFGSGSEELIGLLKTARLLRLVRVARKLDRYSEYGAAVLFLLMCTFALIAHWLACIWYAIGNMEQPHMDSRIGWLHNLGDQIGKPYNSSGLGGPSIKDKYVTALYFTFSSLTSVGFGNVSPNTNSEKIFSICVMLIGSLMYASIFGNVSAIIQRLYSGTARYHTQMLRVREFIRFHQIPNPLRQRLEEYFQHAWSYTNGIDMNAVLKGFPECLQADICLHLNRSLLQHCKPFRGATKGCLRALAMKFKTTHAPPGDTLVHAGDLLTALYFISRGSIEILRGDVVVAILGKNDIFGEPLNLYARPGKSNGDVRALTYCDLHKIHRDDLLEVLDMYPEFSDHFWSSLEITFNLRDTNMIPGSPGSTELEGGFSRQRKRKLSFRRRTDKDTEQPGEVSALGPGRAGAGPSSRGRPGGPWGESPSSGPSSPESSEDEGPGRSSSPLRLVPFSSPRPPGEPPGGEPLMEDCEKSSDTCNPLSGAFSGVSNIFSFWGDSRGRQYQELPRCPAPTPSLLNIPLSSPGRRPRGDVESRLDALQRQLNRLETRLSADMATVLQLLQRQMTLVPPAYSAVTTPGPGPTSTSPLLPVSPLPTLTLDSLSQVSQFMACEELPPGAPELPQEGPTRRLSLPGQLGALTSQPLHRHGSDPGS
D(3) dopamine receptor, sequence (P35462 whole entry): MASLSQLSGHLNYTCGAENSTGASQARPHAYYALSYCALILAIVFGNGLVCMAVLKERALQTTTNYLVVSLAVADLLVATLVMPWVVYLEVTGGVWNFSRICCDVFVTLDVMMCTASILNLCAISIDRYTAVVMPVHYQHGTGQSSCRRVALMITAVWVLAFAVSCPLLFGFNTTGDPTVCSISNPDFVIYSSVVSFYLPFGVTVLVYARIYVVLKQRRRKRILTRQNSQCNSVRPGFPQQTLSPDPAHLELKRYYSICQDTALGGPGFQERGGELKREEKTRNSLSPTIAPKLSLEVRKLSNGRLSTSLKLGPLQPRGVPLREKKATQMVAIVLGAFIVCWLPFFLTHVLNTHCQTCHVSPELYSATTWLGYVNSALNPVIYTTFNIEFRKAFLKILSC
5-hydroxytryptamine receptor 1B, sequence (P28564 whole entry): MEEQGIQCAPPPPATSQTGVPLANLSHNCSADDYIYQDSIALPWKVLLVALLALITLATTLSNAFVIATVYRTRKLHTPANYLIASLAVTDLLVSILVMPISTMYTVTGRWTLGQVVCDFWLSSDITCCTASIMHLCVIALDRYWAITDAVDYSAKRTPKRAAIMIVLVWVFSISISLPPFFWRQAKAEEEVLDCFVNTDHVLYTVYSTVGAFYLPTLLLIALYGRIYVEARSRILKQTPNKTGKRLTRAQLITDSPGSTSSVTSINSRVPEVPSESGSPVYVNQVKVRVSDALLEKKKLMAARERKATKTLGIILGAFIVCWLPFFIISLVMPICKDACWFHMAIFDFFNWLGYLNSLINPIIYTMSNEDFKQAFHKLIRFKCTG
Mu-type opioid receptor, sequence (P35372 whole entry): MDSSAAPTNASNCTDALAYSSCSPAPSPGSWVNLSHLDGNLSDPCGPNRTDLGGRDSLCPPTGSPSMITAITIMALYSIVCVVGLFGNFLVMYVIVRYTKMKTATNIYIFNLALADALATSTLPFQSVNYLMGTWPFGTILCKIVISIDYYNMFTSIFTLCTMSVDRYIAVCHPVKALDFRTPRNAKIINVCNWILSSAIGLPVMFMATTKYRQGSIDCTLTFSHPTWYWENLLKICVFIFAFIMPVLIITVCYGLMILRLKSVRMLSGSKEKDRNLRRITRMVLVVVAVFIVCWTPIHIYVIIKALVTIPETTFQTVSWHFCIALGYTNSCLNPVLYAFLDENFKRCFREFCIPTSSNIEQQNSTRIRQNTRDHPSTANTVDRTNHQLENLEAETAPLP
5-hydroxytryptamine receptor 2B, sequence (P41595 whole entry): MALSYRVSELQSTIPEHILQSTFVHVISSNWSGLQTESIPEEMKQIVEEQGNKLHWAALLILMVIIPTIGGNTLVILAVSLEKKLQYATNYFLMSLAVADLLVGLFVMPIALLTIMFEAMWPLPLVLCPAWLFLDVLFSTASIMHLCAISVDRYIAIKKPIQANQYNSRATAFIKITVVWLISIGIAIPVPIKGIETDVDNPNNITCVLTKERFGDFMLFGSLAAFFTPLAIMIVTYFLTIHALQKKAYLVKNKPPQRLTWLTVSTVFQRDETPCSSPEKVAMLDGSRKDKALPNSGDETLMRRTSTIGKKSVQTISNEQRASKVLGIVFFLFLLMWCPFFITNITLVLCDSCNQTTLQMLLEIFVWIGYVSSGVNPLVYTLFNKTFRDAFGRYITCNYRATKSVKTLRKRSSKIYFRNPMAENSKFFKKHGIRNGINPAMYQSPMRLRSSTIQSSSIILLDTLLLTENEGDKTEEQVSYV
5-hydroxytryptamine receptor 1A, sequence (P08908 whole entry): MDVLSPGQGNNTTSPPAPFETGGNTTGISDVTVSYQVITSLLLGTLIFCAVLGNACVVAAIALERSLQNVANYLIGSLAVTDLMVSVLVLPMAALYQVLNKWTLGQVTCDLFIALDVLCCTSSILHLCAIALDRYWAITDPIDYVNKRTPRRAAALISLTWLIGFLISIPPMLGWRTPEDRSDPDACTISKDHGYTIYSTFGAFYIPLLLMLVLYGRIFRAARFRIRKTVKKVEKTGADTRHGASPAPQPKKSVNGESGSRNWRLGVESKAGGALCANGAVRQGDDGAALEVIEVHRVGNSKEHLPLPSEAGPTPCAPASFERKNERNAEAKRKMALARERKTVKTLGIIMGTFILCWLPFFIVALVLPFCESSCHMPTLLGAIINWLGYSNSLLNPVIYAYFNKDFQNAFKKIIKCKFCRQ
Voltage-gated inwardly rectifying potassium channel KCNH2, sequence (Q12809 whole entry): as the sequence (Q12809 whole entry) above
MAO-A, sequence (P21397 whole entry): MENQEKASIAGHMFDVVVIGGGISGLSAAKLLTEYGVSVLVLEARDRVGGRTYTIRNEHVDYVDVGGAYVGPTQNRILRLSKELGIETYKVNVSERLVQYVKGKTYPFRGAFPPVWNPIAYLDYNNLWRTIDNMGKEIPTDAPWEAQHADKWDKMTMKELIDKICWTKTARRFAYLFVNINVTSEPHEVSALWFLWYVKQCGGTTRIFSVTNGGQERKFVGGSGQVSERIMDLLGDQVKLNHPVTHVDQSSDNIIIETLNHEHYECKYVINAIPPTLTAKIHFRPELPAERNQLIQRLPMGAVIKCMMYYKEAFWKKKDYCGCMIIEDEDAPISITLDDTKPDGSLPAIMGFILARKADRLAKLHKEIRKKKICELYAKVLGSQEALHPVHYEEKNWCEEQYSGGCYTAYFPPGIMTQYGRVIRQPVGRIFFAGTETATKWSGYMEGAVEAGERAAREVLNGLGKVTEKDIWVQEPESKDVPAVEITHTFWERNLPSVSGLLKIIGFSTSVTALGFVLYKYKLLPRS

## COc1ccc(CNC(=O)c2cc(-c3cc(C(F)(F)F)cc(C(F)(F)F)c3)cnc2-c2cccnc2)cc1OC
Homo sapiens
  Ratio Ki: 537
[1]
  Ki: 65000 nM
Orexin receptor type 2 [2]
  Ki: 121 nM

## Cc1cc(C)cc(-c2cnc(-c3cccnc3)c(C(=O)NCc3ccc4c(c3)CCN4C)c2)c1
Homo sapiens
  Ratio Ki: 91
[1]
  Ki: 273 nM
Orexin receptor type 2 [2]
  Ki: 3 nM

## COc1cccc(CNC(=O)c2cc(-c3cc(C)cc(C)c3)cnc2-c2cccnc2)c1
Homo sapiens
  Ratio Ki: 83
[1]
  Ki: 3350 nM
Orexin receptor type 2 [2]
  Ki: 40.5 nM

## Cc1cc(C)cc(-c2cnc(-c3cccnc3)c(C(=O)NCc3ccc4c(c3)OCO4)c2)c1
Homo sapiens
  Ratio Ki: 208
[1]
  Ki: 3550 nM
Orexin receptor type 2 [2]
  Ki: 17 nM

## COc1ccc(CNC(=O)c2cc(-c3cc(C)cc(C)c3)cnc2-c2cccnc2)cc1
Homo sapiens
  Ratio Ki: 135
[1]
  Ki: 2980 nM
Orexin receptor type 2 [2]
  Ki: 22 nM

## COc1ccc(CNC(=O)c2cc(-c3cc(Cl)cc(Cl)c3)cnc2-c2cccnc2)cc1OC.Cl
[3]
  bioavailability: 55%
[4]
  clearance: 39 mL/min/kg
[5]
  half-life: 54 min
[6]
  Kp at 1 h: 0.19

## COc1ccc(CNC(=O)c2cc(-c3cc(C)cc(C)c3)cnc2-c2cccnc2)cc1OC
[7]
  bioavailability: 12%
[8]
  clearance: 66 mL/min/kg
Homo sapiens
  Ratio Ki: 660
[1]
  Ki: 462 nM
Orexin receptor type 2 [2]
  Ki: 0.7 nM

## COc1ccc(CNC(=O)c2cc(-c3cc(F)cc(F)c3)cnc2-c2cccnc2)cc1OC
Homo sapiens
  Ratio Ki: 620
[1]
  Ki: 5150 nM
Orexin receptor type 2 [2]
  Ki: 8.3 nM

## COc1ccc(CNC(=O)c2cc(-c3cc(F)cc(Cl)c3)cnc2-c2cccnc2)cc1OC
Homo sapiens
  Ratio Ki: 1810
[1]
  Ki: 1090 nM
Orexin receptor type 2 [2]
  Ki: 0.6 nM

## Cc1cc(C)cc(-c2cnc(-c3cccnc3)c(C(=O)NCc3ccc(F)c(C)c3)c2)c1
Homo sapiens
  Ratio Ki: 61
[1]
  Ki: 1100 nM
Orexin receptor type 2 [2]
  Ki: 18 nM

## COc1ccc(CNC(=O)c2cc(-c3cc(C)cc(F)c3)cnc2-c2cccnc2)cc1OC
Homo sapiens
  Ratio Ki: 1340
[1]
  Ki: 1070 nM
Orexin receptor type 2 [2]
  Ki: 0.8 nM

## Cc1cc(C)cc(-c2cnc(-c3cccnc3)c(C(=O)NCc3ccc(C(F)(F)F)c(F)c3)c2)c1
Homo sapiens
  Ratio Ki: 58
[1]
  Ki: 236 nM
Orexin receptor type 2 [2]
  Ki: 4.1 nM

## Cc1cc(C)cc(-c2cnc(-c3cccnc3)c(C(=O)N(C)Cc3ccc4c(c3)OCO4)c2)c1
Homo sapiens
  Ratio Ki: 3.3
[1]
  Ki: 1900 nM
Orexin receptor type 2 [2]
  Ki: 580 nM

## Cc1cc(C)cc(-c2cnc(-c3cccnc3)c(C(=O)NCc3ccc(N(C)C)cc3)c2)c1
Homo sapiens
  Ratio Ki: 174
[1]
  Ki: 833 nM
Orexin receptor type 2 [2]
  Ki: 4.8 nM

## Cc1cc(C)cc(-c2cnc(-c3cccnc3)c(C(=O)N(C)Cc3ccc4nccnc4c3)c2)c1
Homo sapiens
  Ratio Ki: 92
[1]
  Ki: 7250 nM
Orexin receptor type 2 [2]
  Ki: 78.5 nM

## COc1ccc(CNC(=O)c2cc(-c3cccc(Cl)c3)cnc2-c2cccnc2)cc1OC
Homo sapiens
  Ratio Ki: 574
[1]
  Ki: 747 nM
Orexin receptor type 2 [2]
  Ki: 1.3 nM

## COc1ccc(CNC(=O)c2cc(-c3cc(Cl)cc(Cl)c3)cnc2-c2cccnc2)cc1OC
[9]
  inhibition at 10 µM: 4%
[10]
  inhibition at 10 µM: 24%
[11]
  inhibition at 10 µM: 1%
MAO-B
  inhibition at 10 µM: 31%
MAO-A
  inhibition at 10 µM: 41%
hERG (KCNH2) [12]
  inhibition at 10 µM: 58%
[13]
  Cmax: 2300 nM
[14]
  AUC: 9 µM·h
Nucleic Acid
  Ratio: 0.2%
MDR1 (P-gp, ABCB1)
  efflux ratio: 6.4
[15]
  fraction unbound: 0.047
[16]
  logP: 3.6
[17]
  fraction unbound: 0.032
[18]
  IC50: 292 nM
Orexin receptor type 2 [19]
  IC50: 12 nM
[1]
  Ki: 94.5 nM
Orexin receptor type 2 [2]
  Ki: 0.07 nM
[20]
  IC50: 1040 nM
  Ki: 662 nM
[21]
  IC50: 6950 nM
[22]
  IC50: 2300 nM
  Ki: 1310 nM
[23]
  IC50: 2400 nM
  Ki: 2280 nM
[24]
  IC50: 8210 nM
  Ki: 6820 nM
Mu-type opioid receptor
  IC50: 5020 nM
  Ki: 2040 nM
D(3) dopamine receptor
  IC50: 9540 nM
  Ki: 3240 nM
[25]
  IC50: 2530 nM
  Ki: 866 nM
hERG (KCNH2) [26]
  inhibition at 0.01 µM: 3%
hERG (KCNH2) [27]
  inhibition at 0.1 µM: 12%
hERG (KCNH2) [28]
  inhibition at 1 µM: 17%
